One assay has as its system HL-60. Put plainly: Cytotoxicity against human HL60 cells after 72 hrs. It counts as functional, cell-based. As to conditions: HL-60, 72 h. In short, it runs like this:
(§1)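 KB, HT29, A549 and HL60 lines were sourced from ATCC, with Taxotere as the reference compound. IC50 is the concentration that reduced cell growth by 50%, reported as the mean of duplicate experiments.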

The subject of assay [1] is K562. As to the kind of experiment: Cell cycle arrest in human K562 cells assessed as accumulation at S phase at 4 uM after 24 hrs using propidium iodide staining by flow cytometry (reference value: 56.7%). It counts as functional.
Assay [2] deals with K562. As to the kind of experiment: Cell cycle arrest in human K562 cells assessed as accumulation at G2/M phase at 4 uM after 24 hrs using propidium iodide staining by flow cytometry (reference value: 12.1%). It counts as functional.
The test system of assay [3] is K562. Put plainly: Cell cycle arrest in human K562 cells assessed as accumulation at G0/G1 phase at 4 uM after 24 hrs using propidium iodide staining by flow cytometry (reference value: 30.1%). It counts as functional.
For the next assay, the system named is A549. As to the kind of experiment: Cytotoxicity against human A549 cells after 72 hrs. As to conditions: A549, 72 h. It counts as functional, cell-based. In short, it runs like this:
as §1

Another assay has as its system HT-29. Put plainly: Cytotoxicity against human HT-29 cells after 72 hrs. It counts as functional, cell-based. The note with it: HT-29, 72 h. In short, it runs like this: as §1
The subject of the next assay is KB. Put plainly: Cytotoxicity against human KB cells after 72 hrs. It counts as functional, cell-based. Summed up: as §1

The structures appear in SMILES notation.

With `C=C1C(=O)[C@]23CC[C@@H](C(=C)C)[C@]4(C)CCC(=O)O[C@@]42C[C@H]1C[C@@H]3OC(C)=O` [CROTOBARIN], the half-inhibitory concentration (IC50) was 0.56 µM with HL-60, 0.79 µM in the assay on A549, 2.1 µM with HT-29 and 2.5 µM in the assay with KB. Besides, the figures for the Activity in the assay with K562 [1], with K562 [2] and in the assay with K562 [3] were 25.7%, 56.5% and 12.3%, respectively.

As to `C=C1C(=O)[C@@]23CC[C@@H]1C[C@@]21OC(=O)CC[C@@]1(C)[C@H](C(=C)C)CC3` [CROTOGOUDIN], the IC50 came to 0.49 µM with HL-60, 0.54 µM in the assay with A549, 1.9 µM with HT-29 and 1.5 µM with KB. In addition, the Activity with K562 [1] is 31.8%; with K562 [2], 33.6%; in the assay on K562 [3] it was 22.2%.

`CC(=O)O[C@@]12CO[C@@H]1C[C@H](O)[C@@]1(C)C(=O)[C@H](O)C3=C(C)[C@@H](OC(=O)[C@H](O)[C@@H](NC(=O)OC(C)(C)C)c4ccccc4)C[C@@](O)([C@@H](OC(=O)c4ccccc4)[C@H]21)C3(C)C` [DOCETAXEL]: the IC50 worked out at 0.52 µM in the assay with HL-60, 0.37 µM in the assay on A549, 0.92 µM in the assay on HT-29 and 0.29 µM with KB.

The record behind these values is ChEMBL document CHEMBL1268865, “Cytotoxic 3,4-seco-Atisane Diterpenoids from Croton barorum and Croton goudotii” (J Nat Prod, 2010).
